High-throughput results from PubChem BioAssay.
G6PDH CS = inhibits Leuconostoc G6PDH, flagging false hits in G6PDH-based assays. Purified L. mesenteroides G6PDH, diaphorase/resazurin coupled fluorescence, 45 min. AID 1020. inhibition, % at 5 µM. 200,000 compounds, 0.12% hits; in the data active means inhibition above about 50%
PMI activator = activators of human phosphomannose isomerase; 190,000 compounds, 0.005% hits; P34949; activation factor at 20 µM; purified human PMI, coupled resazurin fluorescence, 20 min; stronger effect = higher value; 1 = vehicle control, 0 substrate-free wells; AID 1214;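 active means activation factor of 2 or more at 20 µM, relative to plate controls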
Target sequence (P34949 whole entry, looked up): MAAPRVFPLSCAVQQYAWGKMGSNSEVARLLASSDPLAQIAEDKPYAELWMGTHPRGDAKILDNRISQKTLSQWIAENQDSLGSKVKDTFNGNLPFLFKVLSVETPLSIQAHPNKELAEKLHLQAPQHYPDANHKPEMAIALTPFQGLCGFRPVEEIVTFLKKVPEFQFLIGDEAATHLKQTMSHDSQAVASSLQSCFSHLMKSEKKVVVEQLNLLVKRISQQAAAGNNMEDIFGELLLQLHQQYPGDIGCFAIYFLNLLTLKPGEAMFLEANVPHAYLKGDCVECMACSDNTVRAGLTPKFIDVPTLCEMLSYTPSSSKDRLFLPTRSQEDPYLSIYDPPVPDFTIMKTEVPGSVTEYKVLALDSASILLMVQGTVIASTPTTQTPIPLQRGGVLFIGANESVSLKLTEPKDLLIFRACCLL
Diaphorase act = activates diaphorase or chemically reduces, flagging diaphorase assay artifacts. Diaphorase/resazurin coupled assay, resorufin fluorescence, 16 min; stronger effect = higher value; 1 = vehicle wells, 0 = NADH-free wells. activation factor at 20 µM. 190,000 compounds, 0.005% hits;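 active means diaphorase activity raised at least twofold by the compound at 20 µM; inactive means activation factor below 2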
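System – purified diaphorase enzyme from Clostridium kluyveri · Input – enzyme 0.07 U/mL final · Also added – final NADH 0.114 mM, resazurin 0.1 mM · Measured by – fluorescence of resorufin, 544 nm excitation, 590 nm emission · Timing – 16 min enzyme reaction, ambient temperature · Measure – resorufin increase flagging diaphorase activators or reducers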
Diaph inh CS = inhibits diaphorase or chemically oxidizes, flagging diaphorase assay artifacts | diaphorase resazurin-to-resorufin fluorescence, NADH, 16 min; bacterial (C. kluyveri) enzyme, not human | inhibition, % at 20 µM | 190,000 compounds, 0.69% hits;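 active means primary screen inhibition at 20 µM above a set limit, cut at about 50% in these data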;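 further: plate controls were DMSO with full reaction for no effect and wells lacking NADH for full effect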
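controls = No-NADH positive control and DMSO neutral control | system = Clostridium kluyveri diaphorase enzyme | timing = reaction incubation of 16 min at room temperature | signal = resorufin fluorescence 544/590 nm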
PMI act hi M6P = PMI (human) activation, high substrate | P34949 | coupled PMI enzyme assay, resazurin fluorescence, 20 min; stronger effect = higher value; 1 = untreated enzyme, 0 = substrate-free blank | activation factor at 20 µM | 190,000 compounds, 0.34% hits;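 active means activation factor of 2 or more at 20 µM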
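test system = human PMI in coupled enzyme assay | medium = HEPES-buffered pH 7.4 with magnesium and detergent | also added = 1.0 mM mannose-6-phosphate substrate with 0.22 mM NADP+ | compound = 20 µM single dose | times = 20 min incubation at room temperature | measured by = resorufin fluorescence (Ex 544/Em 590 nm) from resazurin via diaphorase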
ROMK mod = modulators of human ROMK potassium channel; AID 1918; 130,000 compounds, 2% hits; P48048; Tet-inducible ROMK, thallium flux fluorescence; actives lie on both sides; B-score at 10 µM;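 active means signal ratio slope over the read window, or its plate-corrected B-score, at least 3 SD from the plate mean, either direction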;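 further: B-score of the F/F0 ratio slope over 7 to 12 s after thallium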
An asterisk follows results filed as active; . = no result shown. Hits are enriched below; roughly 2.2% of the tested compounds scored in any of these assays.

SMILES | G6PDH CS | PMI activator | Diaphorase act | Diaph inh CS | PMI act hi M6P | ROMK mod
Nc1cc2nsnc2cc1Br | 57.8* | 0.4 | 0.6 | 40.9 | 0.5 | 0.00341
COc1cc(S(=O)(=O)n2nnc3ccccc32)c(OC)cc1Cl | 6.0 | 1 | 0.8 | 17.8 | 1 | -2.31*
c1ccc2c(c1)CCCN2Cc1nnnn1CC1CCCO1 (centres undefined) | 7.6 | 1.5 | 0.9 | 13.1 | 2.1* | .
O=C(COc1ccc2ccccc2c1)N1CCN(C(=O)c2ccc([N+](=O)[O-])cc2)CC1 | -0.4 | 1.1 | 0.9 | 6.5 | 1 | .
CCOC(=O)COc1ccc(Br)cc1/C=C\c1[nH]c(=O)[nH]c(=O)c1[N+](=O)[O-] | 14.9 | 1 | 0.7 | 30.4 | 0.8 | -1.2
O=C(NNc1ccc(O)cc1)c1ccc(Br)cc1 | 3.0 | 1.5 | 0.8 | 20.4 | 2.2* | 0.725
O=C1Nc2ccc([N+](=O)[O-])cc2OC1CCN1CCN(c2ccccc2)CC1 (centres undefined) | 2.5 | 0.9 | 0.9 | 12.8 | 1 | -2.39
Cc1ccnc(NS(=O)(=O)c2ccc(NC(=O)C3COc4ccccc4O3)cc2)n1 (centres undefined) | 5.1 | 1.1 | 1 | -3.8 | 1.1 | -0.184
COc1ccc(/C(=N\Nc2ccccc2C(=O)O)c2ccccc2)cc1 | 3.2 | 1.6 | 0.6 | 38.9 | 2.2* | -0.101
Cc1ccc(S(=O)(=O)N(C)C)cc1NC(=S)NNC(=O)C(N)=O | 12.4 | 1.1 | 0.9 | 11.8 | 1.1 | -0.0775
O=[N+]([O-])c1ccc(CN2CCN(Cc3c[nH]c4ccccc34)CC2)cc1 | 0.7 | 1.1 | 0.9 | 8.3 | 1.1 | -0.988
C/C(=N\Nc1cccc(Cl)c1)c1ccc(-n2ccnc2)cc1 | -2.7 | 1.8 | 0.9 | 5.5 | 2.6* | 1.54
CCNC(=O)COc1ncnc2scc(-c3ccc(F)cc3)c12 | 4.3 | 1 | 1 | 3.0 | 1 | 0.0567
CC1(C)CC(O)(CNCc2ccc3c(c2)OCO3)CCO1 (centres undefined) | 6.9 | 1.1 | 1.1 | -9.8 | 1 | .
O=C(CCNC(=O)c1ccccc1)OCC(=O)c1ccccc1 | 8.6 | 1.1 | 1.2 | -17.9 | 1 | 0.729
COc1ccc(NC(=O)CSc2ccc3c4c(cccc24)C(=O)c2ccccc2-3)cc1 | -3.2 | 1.1 | 1 | -0.3 | 1.2 | .
COC(=O)C1CCN(Cc2cn(-c3ccccc3)nc2-c2ccc3c(c2)OCO3)CC1 | 11.5 | 0.9 | 0.9 | 9.0 | 0.9 | -0.788
O=[N+]([O-])c1cnn(-c2nc(-c3ccco3)cc(C(F)(F)F)n2)c1 | 0.1 | 1.1 | 0.9 | 5.2 | 1.1 | -1.07
O=C1CS/C(=N\C(=O)N2c3ccccc3Sc3ccccc32)N1 | 7.8 | 0.9 | 0.3 | 70.1* | 0.9 | -1.14
O=c1ccc2cc3c([nH]c4ccc(Br)cc43)oc-2c1O | 15.9 | 0.3 | 0.2 | 75.8* | 0.4 | -0.285
COCc1cc(C)nc2sc(C(=O)N3CCCC3)c(N)c12 | 0.8 | 1.1 | 0.8 | 20.1 | 1.3 | .
Cc1cc(C)c2c(N)c(C(=O)NCc3ccco3)sc2n1 | 9.1 | 1.7 | 0.9 | 13.4 | 2* | .
Cc1ccc(CNC(=O)CSc2c3c(nc4ccc(Cl)cc24)CCCC3)o1 | 11.2 | 0.8 | 0.8 | 18.0 | 0.9 | -2.53*
CSc1nc2oc3c(c2c2nncn12)CC(C)(C)SC3 | 7.2 | 1.4 | 1 | -3.5 | 2.6* | .
Cn1c(=O)[nH]c(=O)c2c1nc(Br)n2C/C=N/Nc1ccccc1 | 11.6 | 2* | 1.1 | -14.0 | 3* | 1.23
SMILES | G6PDH CS | PMI activator | Diaphorase act | Diaph inh CS | PMI act hi M6P | ROMK mod
Cn1c(=O)c2c(-c3ccccc3F)c3c(nc2n(C)c1=O)-c1ccccc1C3O (centres undefined) | 2.9 | 1.8 | 1 | 0.3 | 2.1* | -2.6
Cc1cccc(C(=O)N2CCC(=O)N(C(COCc3ccccc3)Cc3ccccc3)CC2)c1 (centres undefined) | 17.0 | 0.9 | 0.8 | 20.4 | 0.9 | -1.62
CCOC(=O)NC1(Nc2ccc(Cl)cn2)Oc2ccccc2O1 | 25.8 | 0.7 | 0.5 | 54.0* | 0.6 | .
CCOC(=O)c1c(/N=C/N(C)C)sc(/C=N/Nc2ccccc2)c1-c1ccc(Cl)cc1 | 0.3 | 1.5 | 0.8 | 19.9 | 2.1* | -0.0179
O=C(NC1CCCC1)c1ccc2nc[nH]c2c1 | 2.3 | 0.9 | 0.9 | 14.5 | 0.9 | .
COc1ccc2c(c1)-c1nc(/N=C/c3ccc(O)cc3)sc1CC2 | 26.1 | 0.2 | 0.4 | 56.1* | 0.2 | -0.854
O=C1CCCC2=C1C(c1cccs1)Nc1ccc3ncccc3c12 (centres undefined) | 3.1 | 0.9 | 1 | 2.8 | 0.8 | .
